Assay results reported in ChEMBL document CHEMBL3351464, “Identifying novel selective non-nucleoside DNA methyltransferase 1 inhibitors through docking-based virtual screening” (J Med Chem, 2014).
Calls of active or inactive are those of the source. The rule behind the calls is not given here.

What was measured:
HCT-116 [1] = experiment: Induction of apoptosis in human HCT116 cells assessed as late apoptotic cells level at 1.5 uM incubated for 24 hrs by 7-AAD and annexin V staining-based flow cytometry (reference value: 3.1%); type: functional
HCT-116 [2] = experiment: Induction of apoptosis in human HCT116 cells assessed as viable cells at 1.5 uM incubated for 24 hrs by 7-AAD and annexin V staining-based flow cytometry (reference value: 92.2%); type: functional; conditions: HCT-116, 24 h, read-out: Activity
[3] = target: T1, DNA (cytosine-5)-methyltransferase 1 (Mus musculus, UniProt P13864); experiment: Inhibition of N-terminal His6-tagged mouse DNMT1 (731 to 1602 residues) expressed in Escherichia coli BL21 (DE3) incubated for 15 mins before addition of [3H]-SAM and poly(dI-dC).poly(dI-dC) by liquid scintillation counting based radioactive methylation assay
T1 sequence (P13864 whole entry, the tested form may be a part): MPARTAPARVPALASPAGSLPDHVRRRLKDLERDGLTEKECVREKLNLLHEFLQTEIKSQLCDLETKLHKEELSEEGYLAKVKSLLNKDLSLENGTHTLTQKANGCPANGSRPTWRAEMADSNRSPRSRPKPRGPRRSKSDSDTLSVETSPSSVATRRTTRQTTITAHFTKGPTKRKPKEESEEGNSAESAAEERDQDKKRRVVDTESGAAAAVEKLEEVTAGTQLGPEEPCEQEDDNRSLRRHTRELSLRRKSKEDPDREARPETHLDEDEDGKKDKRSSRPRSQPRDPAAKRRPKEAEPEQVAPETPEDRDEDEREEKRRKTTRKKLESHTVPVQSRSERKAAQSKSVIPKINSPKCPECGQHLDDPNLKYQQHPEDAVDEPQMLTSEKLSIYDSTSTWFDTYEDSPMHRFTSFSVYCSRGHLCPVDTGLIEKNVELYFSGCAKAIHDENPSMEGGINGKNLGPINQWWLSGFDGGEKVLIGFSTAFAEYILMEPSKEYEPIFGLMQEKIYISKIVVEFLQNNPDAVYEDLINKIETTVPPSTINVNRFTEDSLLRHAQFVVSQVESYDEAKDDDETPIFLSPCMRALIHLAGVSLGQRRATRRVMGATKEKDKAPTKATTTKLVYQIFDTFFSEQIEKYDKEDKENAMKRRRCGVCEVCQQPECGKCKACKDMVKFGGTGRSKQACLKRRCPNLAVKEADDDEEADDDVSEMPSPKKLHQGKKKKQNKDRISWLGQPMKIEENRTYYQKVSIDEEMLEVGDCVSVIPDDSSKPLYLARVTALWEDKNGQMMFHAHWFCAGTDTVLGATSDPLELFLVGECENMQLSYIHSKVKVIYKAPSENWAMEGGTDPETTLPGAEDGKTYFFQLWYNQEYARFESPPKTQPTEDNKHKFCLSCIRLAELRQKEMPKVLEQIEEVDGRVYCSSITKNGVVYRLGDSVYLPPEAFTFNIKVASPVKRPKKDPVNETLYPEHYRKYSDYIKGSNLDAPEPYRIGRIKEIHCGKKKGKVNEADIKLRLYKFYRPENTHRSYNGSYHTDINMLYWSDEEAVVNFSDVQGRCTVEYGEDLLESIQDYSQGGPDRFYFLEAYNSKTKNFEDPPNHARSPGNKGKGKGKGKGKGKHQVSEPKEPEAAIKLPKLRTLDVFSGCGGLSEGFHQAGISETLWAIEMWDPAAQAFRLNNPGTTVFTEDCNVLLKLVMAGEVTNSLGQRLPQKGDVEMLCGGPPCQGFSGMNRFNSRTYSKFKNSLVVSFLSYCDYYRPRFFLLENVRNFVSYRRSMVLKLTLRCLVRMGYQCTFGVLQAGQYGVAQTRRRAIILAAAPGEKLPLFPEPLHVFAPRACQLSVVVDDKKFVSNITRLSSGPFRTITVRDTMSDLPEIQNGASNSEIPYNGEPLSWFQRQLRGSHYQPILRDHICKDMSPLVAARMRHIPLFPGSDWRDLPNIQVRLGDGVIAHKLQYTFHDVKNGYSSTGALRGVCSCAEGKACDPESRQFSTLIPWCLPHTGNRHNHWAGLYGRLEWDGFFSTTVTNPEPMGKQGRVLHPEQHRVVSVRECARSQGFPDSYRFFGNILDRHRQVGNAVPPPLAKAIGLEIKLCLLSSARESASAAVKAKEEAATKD
In short: (§1)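 Enzyme was preincubated with compound for 15 min at room temperature, then reacted for 60 min at 37°C. Products were filter-captured, washed and counted by scintillation. IC50 came from a nonlinear dose-response fit; single-point tests used 50 µM.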

HCT-116 [4] = experiment: Induction of apoptosis in human HCT116 cells assessed as necrotic cells level at 0.75 uM incubated for 24 hrs by 7-AAD and annexin V staining-based flow cytometry (reference value: 0.7%); type: functional
HCT-116 [5] = experiment: Induction of apoptosis in human HCT116 cells assessed as early apoptotic cells level at 0.75 uM incubated for 24 hrs by 7-AAD and annexin V staining-based flow cytometry (reference value: 4%); type: functional
HCT-116 [6] = experiment: Induction of apoptosis in human HCT116 cells assessed as late apoptotic cells level at 3 uM incubated for 24 hrs by 7-AAD and annexin V staining-based flow cytometry (reference value: 3.1%); type: functional
HCT-116 [7] = experiment: Induction of apoptosis in human HCT116 cells assessed as viable cells at 3 uM incubated for 24 hrs by 7-AAD and annexin V staining-based flow cytometry (reference value: 92.2%); type: functional; conditions: HCT-116, 24 h, read-out: Activity
HCT-116 [8] = experiment: Induction of apoptosis in human HCT116 cells assessed as necrotic cells level at 3 uM incubated for 24 hrs by 7-AAD and annexin V staining-based flow cytometry (reference value: 0.7%); type: functional
HCT-116 [9] = experiment: Induction of apoptosis in human HCT116 cells assessed as necrotic cells level at 1.5 uM incubated for 24 hrs by 7-AAD and annexin V staining-based flow cytometry (reference value: 0.7%); type: functional
[10] = target: DNA (cytosine-5)-methyltransferase 1 (Mus musculus) (UniProt P13864); experiment: (§2) Binding affinity to N-terminal His6-tagged mouse DNMT1 (731 to 1602 residues) expressed in Escherichia coli BL21 (DE3) by SPR assay
Sequence of DNA (cytosine-5)-methyltransferase 1 (Mus musculus) (P13864 whole entry, the tested form may be a part): as above
In short: (§3)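 Measured by SPR at 25°C. Purified mouse DNMT1 was amine-coupled to a CM5 chip in 10 mM sodium acetate pH 5.0 and equilibrated overnight in HBS-EP (10 mM HEPES pH 7.4, 150 mM NaCl, 3 mM EDTA, 0.05% P20, 0.1% DMSO). Serially diluted compounds were injected with 120 s contact and 120 s dissociation, and KD was derived by the instrument evaluation software.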

[11] = target: T1, DNA (cytosine-5)-methyltransferase 1; experiment: as §2; in short: as §3
[12] = Binding affinity to DNA (unknown origin) at 0.0625 to 0.5 mM by ethidium bromide dye based agarose gel electrophoresis method
[13] = target: DNA (cytosine-5)-methyltransferase 1 (Mus musculus) (UniProt P13864); experiment: Inhibition of N-terminal His6-tagged mouse DNMT1 (731 to 1602 residues) expressed in Escherichia coli BL21 (DE3) at 50 uM incubated for 15 mins before addition of [3H]-SAM and poly(dI-dC).poly(dI-dC) by liquid scintillation counting based radioactive methylation assay; in short: as §1
HCT-116 [14] = experiment: Induction of apoptosis in human HCT116 cells assessed as late apoptotic cells level at 0.75 uM incubated for 24 hrs by 7-AAD and annexin V staining-based flow cytometry (reference value: 3.1%); type: functional
HCT-116 [15] = experiment: Induction of apoptosis in human HCT116 cells assessed as early apoptotic cells level at 3 uM incubated for 24 hrs by 7-AAD and annexin V staining-based flow cytometry (reference value: 4%); type: functional
HCT-116 [16] = experiment: Induction of apoptosis in human HCT116 cells incubated for 24 hrs by 7-AAD and annexin V staining-based flow cytometry; type: functional, cell-based
HCT-116 [17] = experiment: Induction of apoptosis in human HCT116 cells assessed as early apoptotic cells level at 1.5 uM incubated for 24 hrs by 7-AAD and annexin V staining-based flow cytometry (reference value: 4%); type: functional
HCT-116 [18] = experiment: Induction of apoptosis in human HCT116 cells assessed as viable cells at 0.75 uM incubated for 24 hrs by 7-AAD and annexin V staining-based flow cytometry (reference value: 92.2%); type: functional; conditions: HCT-116, 24 h, read-out: Activity

IC50 [3]: 1700 nM
Activity [10]: Dose-dependent effect
Kd [11]: 910 nM
Activity [12]: inactive
inhibition [13]: 102%
Structure (SMILES): CC(C)NCC(O)COC(Cn1c2ccccc2c2ccccc21)Cn1c2ccccc2c2ccccc21 (racemic)
Activity (HCT-116 [1]): 10.8%
viability at 1.5 µM (HCT-116 [2]): 76%
Activity (HCT-116 [4]): 0.3%
Activity (HCT-116 [5]): 4.6%
Activity (HCT-116 [6]): 27.2%
viability at 3 µM (HCT-116 [7]): 27.5%
Activity (HCT-116 [8]): 2.6%
Activity (HCT-116 [9]): 0.7%
Activity (HCT-116 [14]): 4%
Activity (HCT-116 [15]): 42.7%
Activity (HCT-116 [16]): Dose-dependent effect
Activity (HCT-116 [17]): 12.5%
viability at 0.75 µM (HCT-116 [18]): 91.1%
